# Most compounds without a hit are left out; they make up all but 3.3% or so of the library.
# SENP6 inh: SENP6 protease inhibitors, primary screen, biochemical, luminescence, uHTS | Recombinant SENP6 catalytic domain, aminoluciferin luminescence | inhibition, % at 10 µM | 330,000 tested, 1.8% active | AID 2599, 2010;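 active = inhibition above about 50% at the single tested dose, limit read from the data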;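 also: plate controls were DMSO wells with enzyme for no effect and DMSO wells lacking enzyme for full effect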
# SENP8 block-1: human SENP8 protease inhibitors, primary screen, biochemical, fluorescence, Nedd8 protein substrate, uHTS | 360,000 tested, 0.64% active | AID 602440, 2012 | recombinant SENP8 | Sentrin-specific protease 8 (Homo sapiens), Q96LD8 | inhibition, % at 20 µM; in the data active = inhibition mostly above about 40%, no sharp cut-off; inactive = mostly below about 27%
# NRP1-CendR mod: modulators of CendR peptide binding to NRP-1, primary screen, biochemical, fluorescence polarization, uHTS; FAM-RPARPAR peptide binding to NRP-1; inhibition, % at 25 µM; 360,000 tested, 0.85% active;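 active = inhibition or corrected inhibition above about 18%, plus a signal ratio from 0.5 to 1.5, limit read from the data, passing the limit was not always enough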
# Target sequence (O14786 whole entry, looked up): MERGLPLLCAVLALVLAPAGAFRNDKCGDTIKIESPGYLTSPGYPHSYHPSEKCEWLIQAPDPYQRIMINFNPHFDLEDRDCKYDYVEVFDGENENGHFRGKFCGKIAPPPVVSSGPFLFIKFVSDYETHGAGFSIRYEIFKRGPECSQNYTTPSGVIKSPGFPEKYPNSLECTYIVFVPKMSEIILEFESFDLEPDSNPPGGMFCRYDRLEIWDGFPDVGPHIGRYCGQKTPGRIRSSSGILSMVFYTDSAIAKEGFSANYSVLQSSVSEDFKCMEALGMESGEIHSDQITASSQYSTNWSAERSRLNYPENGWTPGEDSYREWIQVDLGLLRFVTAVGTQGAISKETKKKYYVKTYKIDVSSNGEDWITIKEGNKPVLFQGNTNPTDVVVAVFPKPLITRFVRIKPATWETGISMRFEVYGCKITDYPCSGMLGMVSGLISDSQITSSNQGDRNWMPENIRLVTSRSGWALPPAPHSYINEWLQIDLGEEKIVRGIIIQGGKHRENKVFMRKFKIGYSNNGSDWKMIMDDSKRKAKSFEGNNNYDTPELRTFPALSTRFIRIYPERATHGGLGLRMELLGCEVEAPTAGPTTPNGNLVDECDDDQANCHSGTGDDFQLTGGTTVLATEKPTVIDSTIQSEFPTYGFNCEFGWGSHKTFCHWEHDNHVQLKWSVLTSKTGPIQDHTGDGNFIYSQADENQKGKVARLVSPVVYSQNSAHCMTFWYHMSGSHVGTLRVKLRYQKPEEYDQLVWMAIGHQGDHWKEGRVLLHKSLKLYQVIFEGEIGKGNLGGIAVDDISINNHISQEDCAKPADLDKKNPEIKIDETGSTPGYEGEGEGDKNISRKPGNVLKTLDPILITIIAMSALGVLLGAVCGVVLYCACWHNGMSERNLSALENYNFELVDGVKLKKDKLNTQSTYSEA
# SENP1 FRET inh: human SENP1 catalytic domain inhibitors, primary screen, biochemical, FRET, uHTS. AID 624204, 2012. 360,000 tested, 0.21% active. recombinant SENP1 catalytic domain, CyPet-SUMO1-YPet FRET cleavage. inhibition, % at 10 µM. Sentrin-specific protease 1 (Homo sapiens), Q9P0U3;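 active = inhibition at least 30% at 10 µM, raw YFP signal under a set limit, fluorescence ratio 0.5 to 1.5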;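 also: 0% = enzyme with DMSO and 100% = no enzyme wells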
#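 Compound: 10 µM single point, 0.5% DMSO; Test system: hSENP1 catalytic domain, recombinant; Timing: 50 min reaction at room temperature; Technique: FRET, CFP and YFP emission; Control set: no-enzyme wells low, DMSO-plus-enzyme wells high control.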
# SENP7 block: SENP7 protease inhibitors, primary screen, biochemical, luminescence, uHTS | Sentrin-specific protease 7 (Homo sapiens), Q9BQF6 | recombinant SENP7, Z-RLRGG-aminoluciferin luminescence, 40 min | inhibition, % at 5 µM | 330,000 tested, 1.5% active;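 active = inhibition above about 50% at the single test dose, limit read from the data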;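 also: plate controls were DMSO with enzyme for no effect and no enzyme buffer wells for full effect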
# SENP8 block-2: SENP8 protease inhibitors, primary screen, biochemical, luminescence | 330,000 tested, 1.2% active | Sentrin-specific protease 8 (Homo sapiens), Q96LD8 | inhibition, % at 10 µM | purified SENP8, Z-RLRGG-aminoluciferin cleavage | AID 2540, 2010; in the data active = inhibition above about 50%
# * hit, by the source's call; i = inactive; . = not tested or not shown.
SMILES,SENP6 inh,SENP8 block-1,NRP1-CendR mod,SENP1 FRET inh,SENP7 block,SENP8 block-2
O=C1NN(c2ccc(Cl)c(Cl)c2)C(=O)/C1=C/c1cccc(OC(=O)c2cccs2)c1,14,.,.,.,-3,18
COc1cc(-c2cnc3c(NC=O)cc(-c4ccccc4Cl)cn23)cc(OC)c1OC,.,-200,-12,-5,.,.
COC(=O)[C@]1(C)CCC[C@@]2(C)C3CC[C@@]4(C)C[C@]3(CCC21)CC(=O)N4C (stereo partly specified),-19,24,13,1,-7,-2
COc1ccc(C2C(=O)N(C3CCCCC3)CC(=O)N2Cc2ccc3c(c2)OCO3)cc1 (stereo unspecified),100*,18,4,2,-1,-6
COC(=O)/C=C1\S/C(=N/N=C/c2ccc(Cl)cc2)NC1=O,-1,43*,-4,2,19,0
CC(=O)N1CCN(S(=O)(=O)c2cccc(C(=O)NNC(=O)Cn3ccc(C(F)(F)F)n3)c2)CC1,-10,10,28*,3,10,-14
O=C(c1ccccn1)N1CC=C(c2ccccc2)CC1,.,9,10,-3,.,.
COC(=O)C[C@H]1c2cc(F)ccc2S(=O)(=O)N1C(C)C,-13,6,26*,-1,1,3
CC1=NN(c2ccccc2)C(=O)/C1=C/C=C/c1ccc(N(C)C)cc1,.,38*,2,2,.,.
c1ccc(Cn2c(CNc3nc4ccccc4n3CCN3CCCCC3)nc3ccccc32)cc1,-9,24,30*,-1,-5,-11
O=C(c1ccccc1)n1ccc(-c2cnc(-c3ccccc3)s2)n1,57*,i,5,4,90*,67*
CCC(C(N)=O)N1C(=O)C2C3CCC(C3)C2C1=O (stereo unspecified),.,8,-9,2,.,.
CC1(O)c2ccccc2C(=O)N1CCc1ccccc1F (stereo unspecified),4,53*,-2,0,10,-4
COc1ccc(OC)c(NC(=O)C2(C)CCN2C(=O)Cc2ccc(Cl)cc2Cl)c1 (stereo unspecified),.,0,-8,1,.,.
O=C(N=C1c2ccccc2CN1c1ccc(F)c(Cl)c1)c1cccnc1Cl,66*,.,.,.,61*,62*
COC(=O)Nc1sc(C(=O)N(C)C)c(C)c1C(=O)OC,3,-6,24*,-1,-8,-10
CCOC(=O)c1sc(=S)n(-c2ccc(OC)cc2)c1C,-10,9,0,-1,2,10
COc1ccc(OC)c2c1CCC2=O,-17,-425,30*,1,-3,-8
COc1cc(CC(=O)O)ccc1OCc1ccccc1,-12,8,26*,-1,4,-2
NC1=C(Cl)C(=O)c2ccc(S(N)(=O)=O)cc2C1=O,.,96*,23,3,.,.
CCCCN1C(=O)C(CC(=O)NCCN2CCOCC2)CC(C(=O)N2CCCCCC2)=C1C (stereo unspecified),.,10,4,0,.,.
CC(=O)N/N=C/c1cc([N+](=O)[O-])ccc1OCCOc1ccccc1,3,10,9,1,2,1
CN(C(=O)COC(=O)c1nc(-c2ccccc2)n(-c2ccccc2)n1)C1CCS(=O)(=O)C1 (stereo unspecified),0,30,40*,3,1,0
C[C@@H]1CN([C@H](C)CO)C(=O)CCCn2nncc2CO[C@H]1CN(C)S(=O)(=O)c1cn(C)cn1,.,10,27*,0,.,.
NC(COCc1ccccc1)c1csc(NC(=O)Nc2cccc(C(F)(F)F)c2)n1 (stereo unspecified),.,14,-6,1,.,.
C[C@H](NC(=O)C1CCN(S(=O)(=O)c2ccccc2)CC1)C(=O)NCc1cccnc1,.,14,5,-1,.,.
O=C(COC(=O)c1cc(S(=O)(=O)N2CCCC2)ccc1O)Nc1ccccc1Br,-2,-333,11,0,-7,-1
O=C(Nc1ccccc1Cl)c1cccs1,0,20,26*,2,-6,-12
